According to EPA's CvTdb concentration-time database:

Legend:
[1] = system: Rat; assay: concentration in plasma after dosing; settings: 4 h; dosed: 2-Hydroxy-4-methoxybenzophenone; 500 mg/kg; oral; Male; F344
[2] = system: Rat; assay: concentration in plasma after dosing; settings: dosed: 2-Hydroxy-4-methoxybenzophenone, 500 mg/kg, oral, Male, F344
[3] = system: Mouse; assay: concentration in plasma after dosing; settings: 0.25 h; dosed: 2-Hydroxy-4-methoxybenzophenone; 50 mg/kg; iv; Male; B6C3F1
[4] = system: Rat; assay: concentration in plasma after dosing; settings: dosed: 2-Hydroxy-4-methoxybenzophenone, 100 mg/kg, oral, Male, F344
[5] = system: Mouse; assay: concentration in plasma after dosing; settings: 0.25 h; dosed: 2-Hydroxy-4-methoxybenzophenone; 250 mg/kg; oral; Male; B6C3F1
[6] = system: Rat; assay: concentration in plasma after dosing; settings: dosed: 2-Hydroxy-4-methoxybenzophenone, 250 mg/kg, oral, Female, F344
[7] = system: Rat; assay: concentration in plasma after dosing; settings: 5 min; dosed: alpha-Thujone; 50 mg/kg; oral; Female; Harlan Sprague Dawley
[8] = system: Rat; assay: concentration in brain after dosing; settings: 1.5 h; dosed: alpha-Thujone; 25 mg/kg; oral; Male; Harlan Sprague Dawley
[9] = system: Rat; assay: concentration in brain after dosing; settings: 2 min; dosed: alpha-Thujone; 50 mg/kg; oral; Female; Harlan Sprague Dawley
[10] = system: Rat; assay: concentration in brain after dosing; settings: 0.5 h; dosed: alpha-Thujone; 50 mg/kg; oral; Female; Harlan Sprague Dawley
[11] = system: Rat; assay: concentration in plasma after dosing; settings: 10 min; dosed: alpha-Thujone; 50 mg/kg; oral; Female; Harlan Sprague Dawley
[12] = system: Rat; assay: concentration in plasma after dosing; settings: 12 h; dosed: alpha-Thujone; 25 mg/kg; oral; Male; Harlan Sprague Dawley
[13] = system: Rat; assay: concentration in plasma after dosing; settings: 12 h; dosed: alpha-Thujone; 50 mg/kg; oral; Male; Harlan Sprague Dawley
[14] = system: Rat; assay: concentration in plasma after dosing; settings: 5 min; dosed: alpha-Thujone; 25 mg/kg; oral; Male; Harlan Sprague Dawley
[15] = system: Rat; assay: concentration in brain after dosing; settings: 0.5 h; dosed: alpha-Thujone; 25 mg/kg; oral; Male; Harlan Sprague Dawley
[16] = system: Rat; assay: concentration in plasma after dosing; settings: 0.5 h; dosed: alpha-Thujone; 25 mg/kg; oral; Male; Harlan Sprague Dawley
[17] = system: Rat; assay: concentration in brain after dosing; settings: 5 min; dosed: alpha-Thujone; 25 mg/kg; oral; Male; Harlan Sprague Dawley
[18] = system: Rat; assay: concentration in brain after dosing; settings: 5 min; dosed: alpha-Thujone; 25 mg/kg; oral; Male; Harlan Sprague Dawley; remark: listed apart in the source
[19] = system: Rat; assay: concentration in brain after dosing; settings: 2 min; dosed: alpha-Thujone; 50 mg/kg; oral; Male; Harlan Sprague Dawley
[20] = system: Rat; assay: concentration in plasma after dosing; settings: 3 h; dosed: alpha-Thujone; 25 mg/kg; oral; Female; Harlan Sprague Dawley
[21] = system: Rat; assay: concentration in brain after dosing; settings: 5 min; dosed: alpha-Thujone; 25 mg/kg; oral; Male; Harlan Sprague Dawley; remark: listed apart in the source
[22] = system: Rat; assay: concentration in kidney after dosing; settings: 12 h; dosed: Perfluorohexane-1-sulphonic acid – potassium salt; 16 mg/kg; oral; Female; Harlan Sprague Dawley
[23] = system: Rat; assay: concentration in liver after dosing; settings: 192 h; dosed: Perfluorohexane-1-sulphonic acid – potassium salt; 16 mg/kg; oral; Female; Harlan Sprague Dawley
[24] = system: Rat; assay: concentration in liver after dosing; settings: 6 h; dosed: Perfluorohexane-1-sulphonic acid – potassium salt; 16 mg/kg; oral; Female; Harlan Sprague Dawley
[25] = system: Rat; assay: concentration in liver after dosing; settings: 96 h; dosed: Perfluorohexane-1-sulphonic acid – potassium salt; 16 mg/kg; oral; Female; Harlan Sprague Dawley
[26] = system: Rat; assay: concentration in liver after dosing; settings: 528 h; dosed: Perfluorohexane-1-sulphonic acid – potassium salt; 16 mg/kg; oral; Female; F344
[27] = system: Rat; assay: concentration in plasma after dosing; settings: dosed: Pyridine, 25 mg/kg, oral, Female, Harlan Sprague-Dawley
[28] = system: Rat; assay: concentration in plasma after dosing; settings: dosed: Pyridine, 5 mg/kg, oral, Male, F344
[29] = system: Rat; assay: concentration in plasma after dosing; settings: dosed: Pyridine, 5 mg/kg, oral, Male, F344; remark: listed apart in the source
[30] = system: Rat; assay: concentration in plasma after dosing; settings: 2 min; dosed: Pyridine; 10 mg/kg; iv; Male; F344
[31] = system: Rat; assay: concentration in plasma after dosing; settings: 50 min; dosed: Pyridine; 10 mg/kg; iv; Male; F344
[32] = system: Rat; assay: concentration in plasma after dosing; settings: dosed: Methyleugenol, 37 mg/kg, oral, Female, F344/N
[33] = system: Hamster; assay: concentration in plasma after dosing; settings: dosed: 2,4-Dichlorophenoxyacetic acid, 2.0 mg/kg, oral, Male, Syrian Golden
Procedure, shortened: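 A PubMed search, classifier screening and manual review identified published in vivo toxicokinetic studies, which together with two structured collections supplied concentration-versus-time and amount-versus-time points. Points were mostly digitised from plot screenshots with WebPlotDigitizer, otherwise copied from tables. Dose, route, subject details and medium were hand-curated from each paper, and sampling and analytical methods are those of the sources, often unreported.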

[34] = system: Rat; assay: concentration in plasma after dosing; settings: 18 h; dosed: Primidone; 80 mg/kg; oral; Female; F344
[35] = system: Rat; assay: concentration in plasma after dosing; settings: 3 h; dosed: Primidone; 130 mg/kg; oral; Male; Harlan Sprague Dawley
[36] = system: Rat; assay: concentration in plasma after dosing; settings: 12 h; dosed: Primidone; 30 mg/kg; oral; Female; F344

O=C(c1ccccc1)c1ccc(O)cc1O [2,4-Dihydroxybenzophenone]
Settings	concentration in plasma [ng/mL]
[1]	124
[3]	1940
[5]	1490

Settings	concentration in plasma [ng/mL]
[2], 0.5 h	162
[2], 12 h	148
[4], 0.5 h	160
[4], 5 h	40
[6], 3 h	213
[6], 10 min	128

CC(C)[C@]12CC(=O)[C@H](C)[C@H]1C2 [alpha-Thujone]
Settings	concentration in brain [ng/g]	concentration in plasma [ng/mL]
[7]	–	343
[8]	359	–
[9]	13.2	–
[10]	878	–
[11]	–	1160
[12]	–	11.3
[13]	–	20
[14]	–	104
[15]	883	–
[16]	–	337
[17]	62.6	–
[18]	589	–
[19]	23.4	–
[20]	–	176
[21]	754	–

O=S(=O)([O-])C(F)(F)C(F)(F)C(F)(F)C(F)(F)C(F)(F)C(F)(F)F.[K+] [Perfluorohexane-1-sulphonic acid – potassium salt]
Settings	concentration in kidney [ng/g]	concentration in liver [ng/g]
[22]	25000	–
[23]	–	1580
[24]	–	48400
[25]	–	6730
[26]	–	20900

c1ccncc1 [Pyridine]
concentration in plasma [ng/mL]
Settings	1 h	4 h	5 min	8 h
[27]	21100	–	–	15100
[28]	–	2550	794	–
[29]	–	2550	2490	–

Settings	concentration in plasma [ng/mL]
[30]	10100
[31]	2310

C=CCc1ccc(OC)c(OC)c1 [Methyleugenol]
[32]
Settings	concentration in plasma [ng/mL]
5 h	5.58
20 min	146

O=C(O)COc1ccc(Cl)cc1Cl [2,4-Dichlorophenoxyacetic acid]
[33]
Settings	concentration in plasma [ng/mL]
0.25 h	6170
1 h	492
2 h	1870
2.5 min	146
5 min	4920
10 min	1970

CCC1(c2ccccc2)C(=O)NCNC1=O [Primidone]
Settings	concentration in plasma [ng/mL]
[34]	1600
[35]	108000
[36]	5500
